Experimental data collected from several papers.
Compare with care: the assays were run in different laboratories. Converted amounts (≈) assume the structure as drawn.

Structure (SMILES) | tested on | assay | test system | conditions | quantity | value
O=C(Nc1ccc(Cl)cc1)Nc1cccc(-c2cn(Cc3cccc(Br)c3)nn2)c1 | NCI-H1299 | cell growth or viability, CCK-8 |  | 50 µM, 72 h | viability | 94.7%
O=C(Nc1ccc(Cl)cc1)Nc1ccc(-c2cn(Cc3ccc(Br)cc3)nn2)cc1 | NCI-H1299 | cell growth or viability, CCK-8 |  | 50 µM, 72 h | viability | 89.9%
Cc1ccc(-c2cc(-c3ccc(OCc4ccccc4)cc3)nc3c(N=Nc4ccc(F)cc4)c(N)nn23)cc1 | Enterobacter cloacae | microbial killing | ATCC23355 |  | MBC | 125 µg/mL (≈ 236 µM)
CN(C)CCNC(=O)c1ccc(-c2nc3ccc4[nH]ncc4c3c3c2CCCC3)c(F)c1 | 22Rv1 | cell growth or viability |  | 72 h | GI50 | 1280 nM
Cc1ccc(N=Nc2c(N)nn3c(-c4ccco4)cc(-c4ccc(OCc5ccccc5)cc4)nc23)cc1 | Enterobacter cloacae | microbial killing | ATCC23355 |  | MBC | 125 µg/mL (≈ 250 µM)
COc1ccc(NC(=O)Nc2ccc(-c3cn(Cc4ccc(C)cc4)nn3)cc2)cc1 | NCI-H1299 | cell growth or viability, CCK-8 |  | 50 µM, 72 h | viability | 104%
Cc1ccc(N=Nc2c(N)nn3c(-c4ccc(C)cc4)cc(-c4ccc(OCc5ccccc5)cc4)nc23)cc1 | Enterobacter cloacae | microbial killing | ATCC23355 |  | MBC | 62.5 µg/mL (≈ 119 µM)
Cc1ccc2[nH]nc(-c3nnc(Nc4ccc(Cl)cc4)s3)c2c1 | Serratia marcescens | microbial growth | ATCC8100 |  | MIC | 65.8 µg/mL (≈ 192 µM)
COc1ccc(NC(=O)Nc2cccc(-c3cn(Cc4ccc(C)cc4)nn3)c2)cc1 | NCI-H1299 | cell growth or viability, CCK-8 |  | 50 µM, 72 h | viability | 156%
COc1ccc(N=Nc2c(N)nn3c(-c4ccc(Cl)cc4Cl)cc(-c4ccc(OCc5ccccc5)cc4)nc23)cc1 | Enterobacter cloacae | microbial killing | ATCC23355 |  | MBC | 250 µg/mL (≈ 420 µM)
Cc1n[nH]c2ccc3nc(-c4ccc(C(=O)NCCN(C)C)cc4)c4c(c3c12)CCCC4 | 22Rv1 | cell growth or viability |  | 72 h | GI50 | 1780 nM
O=C(Nc1cccc(-c2cn(Cc3ccc(Cl)cc3)nn2)c1)Nc1ccccc1Br | NCI-H1299 | cell growth or viability, CCK-8 |  | 50 µM, 72 h | viability | 130%
COc1ccc(NC(=O)NCc2cn(Cc3ccc(Br)cc3)nn2)cc1 | NCI-H1299 | cell growth or viability, CCK-8 |  | 50 µM, 72 h | viability | 91.9%
O=C(Nc1ccc(-c2cn(Cc3ccc(Cl)cc3)nn2)cc1)Nc1ccccc1Br | NCI-H1299 | cell growth or viability, CCK-8 |  | 50 µM, 72 h | viability | 109%
CC(C)(C)c1cc(NC(=O)Nc2ccc(-c3cn4c(n3)sc3cc(OCCN5CCOCC5)ccc34)cc2)no1 | 22Rv1 | cell growth or viability |  | 72 h | GI50 | > 10000 nM
O=C(Nc1ccc(Cl)cc1)Nc1ccc(-c2cn(Cc3ccc(Cl)cc3)nn2)cc1 | NCI-H1299 | cell growth or viability, CCK-8 |  | 50 µM, 72 h | viability | 88.1%
Nc1nn2c(-c3ccc(Cl)cc3Cl)cc(-c3ccc(OCc4ccccc4)cc3)nc2c1N=Nc1ccc(F)cc1 | Enterobacter cloacae | microbial killing | ATCC23355 |  | MBC | 62.5 µg/mL (≈ 107 µM)
Cc1ccc2[nH]nc(-c3nnc(Nc4ccc(Br)cc4)s3)c2c1 | Serratia marcescens | microbial growth | ATCC8100 |  | MIC | 257 µg/mL (≈ 664 µM)
O=C(Nc1ccc(-c2cn(Cc3ccc(Br)cc3)nn2)cc1)Nc1ccccc1Br | NCI-H1299 | cell growth or viability, CCK-8 |  | 50 µM, 72 h | viability | 115%
